NPY-Y2 antag: antagonists of human neuropeptide Y receptor Y2; P49146; NPY-Y2 expressing cells, antagonist mode; inhibition, % at 2.7 µM; actives 0.99% (n = 140,000); in the data active means inhibition above about 17%;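 further: 0% = vehicle with agonist challenge and 100% = reference antagonist with challenge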
Target sequence (P49146 whole entry, looked up): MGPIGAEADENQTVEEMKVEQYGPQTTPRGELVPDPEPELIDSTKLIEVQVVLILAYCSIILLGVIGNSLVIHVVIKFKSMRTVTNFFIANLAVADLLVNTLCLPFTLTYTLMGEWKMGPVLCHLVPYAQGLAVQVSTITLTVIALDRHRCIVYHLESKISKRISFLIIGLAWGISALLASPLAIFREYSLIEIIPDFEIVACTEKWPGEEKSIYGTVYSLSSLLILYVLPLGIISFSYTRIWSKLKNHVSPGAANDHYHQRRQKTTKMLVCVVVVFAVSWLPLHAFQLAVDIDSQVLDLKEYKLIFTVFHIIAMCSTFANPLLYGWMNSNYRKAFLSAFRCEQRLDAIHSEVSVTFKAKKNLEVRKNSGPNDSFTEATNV
NPY-Y1 PAM-ag: human NPY-Y1 potentiation or agonism, primary screen; P25929; NPY-Y1 expressing cells, potentiator/agonist activation; activation, % at 3.6 µM; actives 0.37% (n = 220,000); in the data active means activation above about 33%, passing the limit was not always enough;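 further: cells stimulated with NPY at EC10 then isoproterenol at EC100; 0% = low agonist plus stimulus and 100% = saturating agonist plus stimulus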
Target sequence (P25929 whole entry, looked up): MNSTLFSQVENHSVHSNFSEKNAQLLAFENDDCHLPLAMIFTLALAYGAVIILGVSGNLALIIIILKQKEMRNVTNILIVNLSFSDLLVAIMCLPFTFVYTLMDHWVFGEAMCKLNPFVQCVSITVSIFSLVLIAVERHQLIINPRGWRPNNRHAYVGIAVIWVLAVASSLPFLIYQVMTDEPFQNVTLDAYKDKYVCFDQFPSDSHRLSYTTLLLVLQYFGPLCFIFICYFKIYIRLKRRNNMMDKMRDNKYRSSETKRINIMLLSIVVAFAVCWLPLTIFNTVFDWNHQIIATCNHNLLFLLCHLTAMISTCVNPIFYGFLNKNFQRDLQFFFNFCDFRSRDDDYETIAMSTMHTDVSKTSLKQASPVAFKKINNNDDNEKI
m-calpain inh: blocks pig calpain II enzyme activity. actives 0.37% (n = 220,000). inhibition, % at 16 µM. purified calpain II, fluorogenic peptide substrate, 30 min;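 active means inhibition above about 50%, limit read from the data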
NPY-Y2 PAM-ag: potentiates or activates human NPY-Y2 receptor. P49146. cells expressing NPY-Y2, potentiator/agonist read-out. activation, % at 3.6 µM. actives 0.45% (n = 220,000). AID 1359; in the data active means activation above about 27%;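 further: cells stimulated with NPY near EC25 plus isoproterenol at EC100; 0% = vehicle plus submaximal agonist and 100% = vehicle plus saturating agonist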
Tb hexokinase: T. brucei hexokinase 1 inhibition; recombinant TbHK1, G6PDH-coupled NADH A340; inhibition, % at 10 µM; actives 0.11% (n = 220,000); AID 1430;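 active means inhibition of 50% or more in the single-dose primary screen; inactive means inhibition below 50%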
NPY-Y1 antag: blocks the human neuropeptide Y Y1 receptor; inhibition, % at 3.6 µM; actives 1% (n = 200,000); HEK293-CNG Y1 cells, membrane potential fluorescence; NPY at EC95, then isoproterenol; AID 1040;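 active means inhibition above the campaign mean inhibition of all tested compounds plus 3 SD, cut at about 20% in these data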;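 further: 0% = DMSO wells given NPY plus isoproterenol and 100% = isoproterenol alone without NPY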
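Assay system: HEK293 cells with Y1 receptor plus CNG channel | Probe or stimulus: NPY (25 nM), isoproterenol (1 µM), Ro 20-1724 (25 µM) | Timing: Compound incubation 1 h at room temperature, readout 45 min post-stimulation | Measured by: Membrane-potential fluorescent dye readout | Benchmarks: High control isoproterenol alone, low control NPY with isoproterenol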
NPY-Y1 antag ct: human NPY-Y1 antagonism in NPY-Y2 counter-screen; shares compounds with NPY-Y2 antag; cell-based NPY-Y1 antagonism counterscreen; inhibition, % at 3.6 µM; actives 19% (n = 710); in the data active means inhibition above about 20%;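 further: cells challenged with NPY then isoproterenol with cAMP sensed through a CNG channel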
NPY2 antag conf: human NPY-Y2 antagonism, confirmation | actives 32% (n = 710) | shares compounds with NPY-Y2 antag | HEK293 NPY-Y2 CNG channel, membrane potential fluorescence | inhibition, % at 2.8 µM;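 active means mean inhibition of triplicate wells above the hit cutoff set in the primary screen, cut at about 17% in these data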;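 further: 0% = DMSO with NPY challenge and 100% = BIIE0246 high control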
The depositor's hits bear a star; · = no result given. The list is not random: actives were taken first. Their share in the collection is about 2.3%.

SMILES | NPY-Y2 antag | NPY-Y1 PAM-ag | m-calpain inh | NPY-Y2 PAM-ag | Tb hexokinase | NPY-Y1 antag | NPY-Y1 antag ct | NPY2 antag conf
COc1ccc(C(O)c2nc3ccccc3n2C(C)C)cc1 (configuration not stated) | · | 10.3 | -4.4 | -7.8 | -1.4 | · | · | ·
COc1ccc(-c2cc(C(=O)N3CCCc4ccccc43)no2)cc1OC | 4.6 | 12.0 | 3.8 | 8.5 | 1.0 | 2.4 | · | ·
COc1ccccc1Nc1nc2nonc2nc1N1CCCCC1C (configuration not stated) | 18.6* | -10.0 | 0.5 | 0.9 | 23.2 | 6.1 | 17.2 | 9.1
C/C(CC1CC(COCC(C)C)OC1=O)=N\NC(N)=S (configuration not stated) | 27.0* | -13.6 | -12.2 | -9.9 | 3.3 | 2.6 | 1.5 | 1.1
CCN(C(=O)COC(=O)c1cc(=O)[nH]c2ccccc12)C1CCS(=O)(=O)C1 (configuration not stated) | · | 9.7 | -46.2 | -7.6 | -18.6 | · | · | ·
CCOC(=O)C(C)Sc1ncc(OC)c(Sc2ccc(Cl)cc2)n1 (configuration not stated) | 16.6 | -10.6 | 2.8 | -21.9 | -1.3 | 8.1 | · | ·
CCCCNCc1cc(Cl)c(OCCC)c(OCC)c1 | 1.3 | -18.2 | -19.1 | 0.2 | -3.2 | 5.0 | · | ·
CCc1cccc2c(C(=O)CN3C(=O)NC(C)(c4cccc5ccccc45)C3=O)c[nH]c12 (configuration not stated) | · | 43.3* | -132.0 | 37.3* | -0.7 | -12.6 | · | ·
CNCc1ccccc1Sc1ccc(OC)cc1 | 19.5* | -33.9 | 11.6 | -17.2 | 3.7 | 5.0 | 1.9 | 6.0
N=c1c2c(ncn1Cc1ccco1)Oc1c(ccc3ccccc13)C2c1ccccc1 (configuration not stated) | 19.0* | -63.3 | -23.0 | -6.7 | 1.8 | 13.7 | 14.1 | 12.2
COc1ccccc1Nc1nnc(SCC(=O)NC(=O)Nc2ccc3c(c2)OCCO3)s1 | 7.6 | -14.1 | 13.2 | 9.7 | 2.8 | -3.7 | · | ·
O=S1(=O)C=C(SCc2ccc(Cl)c(Cl)c2)Nc2ccccc21 | -1.4 | 0.9 | 53.0* | 3.7 | 3.2 | 0.5 | · | ·
CCCCn1c(SCC(=O)N2CCN(c3ccccc3)CC2)nc2ccsc2c1=O | 20.4* | -5.1 | 27.5 | -3.5 | 7.0 | 6.4 | 25.0* | 13.6
O=C(O)C1CCN(c2nc(-c3ccccc3)nc3c2oc2ccccc23)CC1 | 1.2 | -3.9 | -22.9 | -8.2 | 8.2 | -15.7 | · | ·
COc1ccc(N2C(=O)/C(=C\c3ccco3)N=C2SCC(=O)N(C(C)C)C(C)C)cc1Cl | 17.9* | -11.5 | -6.5 | -1.8 | -11.5 | 5.5 | 7.7 | 9.8
Cc1ccc(S(=O)(=O)NC2c3cccc4cccc(c34)C2Sc2nncn2C)cc1 (configuration not stated) | 21.4* | 6.5 | -0.1 | 1.0 | -0.7 | 3.6 | 1.1 | -1.1
Cc1noc(C)c1CSc1nc2ccccc2c(=O)n1-c1ccc(F)cc1F | 24.8* | -16.6 | 76.7* | -2.4 | -1.9 | 18.4 | 20.4* | 13.9
COc1ccc(/C=N/NC(=O)c2cccc(OC(F)(F)C(F)F)c2)cc1O | 17.2* | -25.1 | -5.5 | -11.7 | -26.2 | -1.1 | 3.1 | 2.2
O=c1c2ccccc2nnn1CSc1ccc2ccccc2n1 | 4.5 | -1.5 | 15.6 | -3.5 | 30.3 | 1.0 | · | ·
CCOC(=O)N1CCN(C(=O)c2cnn3c(C(F)F)cc(-c4ccc(C)cc4)nc23)CC1 | 17.2* | -23.8 | -219.9 | -22.5 | -13.7 | -1.6 | 3.2 | 3.2
CN(CC(=O)N1CCCC1)S(=O)(=O)c1ccc2ccccc2c1 | · | 10.3 | -14.4 | 1.5 | 1.0 | -4.9 | · | ·
O=C(OCc1nnc(-c2ccccc2)o1)c1ccc2c(c1)OCO2 | 19.6* | -20.8 | 72.4* | -33.0 | -3.3 | 10.8 | 18.0 | 15.6
COc1ccc(C(=O)Nc2ccc(Cl)cc2C(=O)N2CCCC(C)C2)cc1OC (configuration not stated) | 11.4 | 4.3 | -12.0 | 5.0 | 2.3 | 7.5 | · | ·
CC(=O)Nc1ccccc1O | -0.1 | -0.3 | -8.3 | 4.9 | -3.9 | 2.5 | · | ·
O=C(CSc1nnc(COc2ccc(Cl)cc2)o1)N1CCOCC1 | · | -9.4 | 3.4 | -10.8 | -1.0 | -4.3 | · | ·
SMILES | NPY-Y2 antag | NPY-Y1 PAM-ag | m-calpain inh | NPY-Y2 PAM-ag | Tb hexokinase | NPY-Y1 antag | NPY-Y1 antag ct | NPY2 antag conf
CC/C(=N\Nc1ccc([N+](=O)[O-])cc1)c1ccccc1 | · | 20.8 | 44.0 | 4.2 | -3.0 | -5.3 | · | ·
Nc1c(C(=O)NCc2ccc3c(c2)OCO3)c2nc3ccccc3nc2n1CCCN1CCOCC1 | 19.1* | -10.1 | -429.9 | -4.9 | -28.1 | 12.0 | 17.4 | 7.1
CC1CCCC(NC(=O)COC(=O)CSc2ccc3ccccc3c2)C1C (configuration not stated) | 18.8* | -44.4 | 16.7 | -18.4 | 35.9 | 16.8 | 28.1* | 21.6*
COc1ccc(C(C(=O)NC2CCCCC2)N(C(=O)CCl)c2ccc(C)cc2)cc1 (configuration not stated) | 2.3 | 7.9 | 30.2 | -8.9 | -8.3 | 5.5 | · | ·
C/C(=N\Nc1ccc([N+](=O)[O-])cc1)c1ccc(N2CCOCC2)cc1 | · | 21.8 | -9.1 | 19.0 | -29.2 | · | · | ·
CN(C)c1ccc2c(c1)Sc1cc(N(C)C)ccc1N2C(=O)c1ccccc1 | · | 4.1 | -29.6 | -2.3 | -18.0 | · | · | ·
CC1(c2ccccc2)CC(C)(C)N2C(=O)Cc3cccc1c32 (configuration not stated) | · | -5.2 | 18.4 | 8.7 | 3.2 | 5.7 | · | ·
CC1=C(C(=O)OCc2ccc3c(c2)OCO3)C(c2ccc(Cl)cc2)NC(=O)N1 (configuration not stated) | 7.8 | -13.4 | 20.7 | -12.3 | 0.3 | -4.4 | · | ·
COc1ccc(-c2cn(-c3ccc(C)cc3C)c(=O)[nH]2)cc1OC | · | 0.6 | 38.9 | -10.5 | 0.3 | 1.2 | · | ·
CCNC(=S)N(CCc1c(C)[nH]c2ccc(Cl)cc12)Cc1ccco1 | · | 16.5 | 58.6* | 22.1 | 5.9 | 0.1 | · | ·
COc1ccc(N(CC(=O)NCCc2ccc(Cl)cc2)S(=O)(=O)c2c(C)[nH]c(=O)[nH]c2=O)cc1 | · | 0.4 | 8.8 | 6.9 | -1.0 | 0.6 | · | ·
CC(C)(C)NC(=O)C(c1ccc(F)cc1)N(Cc1ccco1)C(=O)Cn1nnc(-c2cccs2)n1 (configuration not stated) | 23.6* | -54.4 | -4.3 | -16.9 | -3.0 | 5.5 | 11.5 | 11.8
COC(=O)c1sccc1NC(=O)Nc1cccc(F)c1 | · | -7.8 | -2.4 | -4.0 | -3.2 | -3.4 | · | ·
Cc1ccc(CSCCNC(=O)c2ccc(N(C)S(=O)(=O)c3ccccc3)cc2)cc1 | 17.9* | -35.6 | 35.9 | -25.8 | 14.2 | 4.9 | 10.3 | 14.7
CN(c1ccc(OCC(=O)N2CCOCC2)cc1)S(=O)(=O)c1ccc(Cl)cc1 | · | -23.4 | -11.6 | -16.8 | 0.4 | -0.3 | · | ·
O=C1OCC/C1=C\OCCCO/C=C1\CCOC1=O | · | -10.3 | -0.5 | -8.5 | 8.8 | · | · | ·
COc1ccccc1OCc1nc(C#N)c(N2CC(C)CC(C)C2)o1 (configuration not stated) | 17.9* | -36.6 | -1.7 | -3.2 | 8.7 | 15.4 | 9.5 | 6.2
Cc1cc(C)c(S(=O)(=O)Nc2ccc(O)cc2)c(C)c1 | 2.6 | 13.0 | 13.9 | 1.2 | 4.0 | -6.2 | · | ·
CC(COc1cccc2ccccc12)CN1CCN(C)CC1 (configuration not stated) | 17.4* | -0.8 | -0.6 | 1.4 | 0.8 | 0.2 | 7.2 | 7.2

Compound activity (PubChem)
